These results are taken from ChEMBL document CHEMBL1799931, “Synthesis, evaluation and metabolic studies of radiotracers containing a 4-(4-[18F]-fluorobenzyl)piperidin-1-yl moiety for the PET imaging of NR2B NMDA receptors” (Eur J Med Chem, 2011).

For orientation: pIC50 means −log10 of the IC50, conventionally taken in molar units. One may read the inhibition as the share of the control response that was lost under treatment. Usually ED50 stands for the dose that gives a 50% effect, or the effect in half of the subjects. A word on the half-life: it is how long it takes for the measured level to halve. The low end stands for fast loss, the high end for slow loss.

Data set [1] deals with T1, Glutamate NMDA receptor; GRIN1/GRIN2B (Homo sapiens, UniProt Q05586+Q13224). In words: Antagonist activity against NR1a/NR2B receptor transfected in human HEK293 cells assessed as inhibition of NMDA-induced Ca2+ influx. Format: functional, cell-based.
T1 sequence (Q13224 whole entry, other chains not shown): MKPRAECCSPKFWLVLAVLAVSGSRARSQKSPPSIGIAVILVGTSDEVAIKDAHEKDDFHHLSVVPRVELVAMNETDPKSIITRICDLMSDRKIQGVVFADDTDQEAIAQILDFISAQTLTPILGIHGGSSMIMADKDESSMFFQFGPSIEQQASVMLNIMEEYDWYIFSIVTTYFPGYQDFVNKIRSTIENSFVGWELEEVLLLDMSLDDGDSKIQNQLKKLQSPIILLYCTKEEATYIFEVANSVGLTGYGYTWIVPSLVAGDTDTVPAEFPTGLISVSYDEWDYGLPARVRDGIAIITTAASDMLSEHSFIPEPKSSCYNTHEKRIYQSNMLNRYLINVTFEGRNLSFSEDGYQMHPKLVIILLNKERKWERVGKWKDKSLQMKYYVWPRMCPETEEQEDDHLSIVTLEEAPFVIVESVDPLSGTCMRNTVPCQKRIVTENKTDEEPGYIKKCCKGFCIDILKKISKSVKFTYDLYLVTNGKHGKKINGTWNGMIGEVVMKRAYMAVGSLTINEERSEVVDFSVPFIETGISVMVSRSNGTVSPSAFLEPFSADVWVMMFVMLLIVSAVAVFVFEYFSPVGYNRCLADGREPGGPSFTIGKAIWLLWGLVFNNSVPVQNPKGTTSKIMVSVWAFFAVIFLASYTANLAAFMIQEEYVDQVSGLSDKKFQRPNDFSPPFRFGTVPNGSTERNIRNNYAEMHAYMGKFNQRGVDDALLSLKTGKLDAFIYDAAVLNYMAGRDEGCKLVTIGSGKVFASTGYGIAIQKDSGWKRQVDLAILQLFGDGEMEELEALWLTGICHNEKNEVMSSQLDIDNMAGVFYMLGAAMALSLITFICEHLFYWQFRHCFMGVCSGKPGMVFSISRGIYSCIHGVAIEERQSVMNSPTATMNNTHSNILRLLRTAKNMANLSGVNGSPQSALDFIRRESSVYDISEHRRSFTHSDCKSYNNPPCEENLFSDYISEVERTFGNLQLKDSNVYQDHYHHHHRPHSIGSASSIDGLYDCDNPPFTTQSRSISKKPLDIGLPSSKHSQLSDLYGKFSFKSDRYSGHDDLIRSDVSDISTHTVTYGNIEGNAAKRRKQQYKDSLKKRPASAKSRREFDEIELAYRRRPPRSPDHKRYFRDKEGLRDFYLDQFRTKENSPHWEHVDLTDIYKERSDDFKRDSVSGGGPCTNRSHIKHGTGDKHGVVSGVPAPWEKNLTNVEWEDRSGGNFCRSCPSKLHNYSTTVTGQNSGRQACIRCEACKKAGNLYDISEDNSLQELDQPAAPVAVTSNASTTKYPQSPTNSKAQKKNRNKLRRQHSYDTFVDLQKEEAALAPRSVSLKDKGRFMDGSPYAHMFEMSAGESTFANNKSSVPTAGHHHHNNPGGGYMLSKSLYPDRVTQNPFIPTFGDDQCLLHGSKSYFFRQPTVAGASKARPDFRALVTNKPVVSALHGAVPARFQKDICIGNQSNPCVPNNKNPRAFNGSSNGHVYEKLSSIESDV
The target of data set [2] is T1, Glutamate NMDA receptor; GRIN1/GRIN2B. Kind of data set: Displacement of [3H]-Ro-256981 from recombinant NR1/NR2B receptor. In kind it is protein-complex assay. (In general: Displacement assays read how much labelled ligand stays bound in the presence of the test substance.)
Data set [3] deals with Plasma. In words: Metabolic stability of the compound in rat plasma after 30 mins. In kind it is ADME, cell-free. To be noted: 0.5 h. An outline of the steps: (§1)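 Rat plasma or liver homogenate (0.450 mL) spiked with ligand at 5-200 mg/L. Samples were deproteinized with acetonitrile immediately or after 30 min at 37 °C, then analysed by HPLC in triplicate injections.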
In a further data set the test system is Liver. In words: Metabolic stability of the compound in rat liver homogenate after 30 mins. In kind it is ADME, tissue-based. The conditions noted are these: tissue homogenate, 0.5 h. An outline of the steps: as §1
Data set [4] concerns the target Glutamate NMDA receptor; GRIN1/GRIN2A (Homo sapiens) (UniProt Q05586+Q12879). In words: Antagonist activity against NR1a/NR2A receptor transfected in human HEK293 cells assessed as inhibition of NMDA-induced Ca2+ influx at 10 uM. Format: functional, cell-based. In short, it runs like this:
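HEK293 cells co-transfected 1:1 with NR1-1a plus NR2A-GFP or NR2B-GFP, D-APV (100 µM) after transfection, used at 24 h. Cells loaded with Fura-2/AM 45 min at 37 °C, then held in HBBSS with glycine, pH 7.45, at room temperature under perfusion. NMDA 100 µM for 30 s; ligands applied 60 s before and during.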

Data set [5] concerns Plasma. In words: Metabolic stability in Sprague-Dawley rat assessed as unmetabolized parent compound in plasma at 10 mg/kg, iv after 1 hr by MS/MS analysis. Format: ADME, organism-based. Also on record: dose 10 mg/kg, route intravenous. To be noted: in vivo. An outline of the steps:
(§2)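 Two anesthetized male Sprague-Dawley rats got 10 mg/kg in sterile water by tail vein; two controls got sterile water at 1 mL/kg. Rats were kept awake 1 h, then decapitated. Plasma and urine went to LC-MS/MS, full scans compared with control.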

Data set [6] is described as follows: Metabolic stability in Sprague-Dawley rat assessed as unmetabolized parent compound in urine at 10 mg/kg, iv after 1 hr by MS/MS analysis. Format: ADME, organism-based. Also on record: dose 10 mg/kg, route intravenous. The conditions noted are these: in vivo. In short, it runs like this: as §2
Another data set relates to Mus musculus. Kind of data set: Analgesic activity in po dosed mouse assessed as licking behavior measured after 20 to 25 mins by formalin test. Format: functional, organism-based. To be noted: Mus musculus, po; read-out: ED50.
The nature of data set [7]: Inhibition of alpha-adrenergic receptor.
The target in data set [8] is Voltage-gated inwardly rectifying potassium channel KCNH2 (Homo sapiens, UniProt Q12809). Kind of data set: Inhibition of human ERG potassium channel.
Chain of Voltage-gated inwardly rectifying potassium channel KCNH2 (Q12809 whole entry): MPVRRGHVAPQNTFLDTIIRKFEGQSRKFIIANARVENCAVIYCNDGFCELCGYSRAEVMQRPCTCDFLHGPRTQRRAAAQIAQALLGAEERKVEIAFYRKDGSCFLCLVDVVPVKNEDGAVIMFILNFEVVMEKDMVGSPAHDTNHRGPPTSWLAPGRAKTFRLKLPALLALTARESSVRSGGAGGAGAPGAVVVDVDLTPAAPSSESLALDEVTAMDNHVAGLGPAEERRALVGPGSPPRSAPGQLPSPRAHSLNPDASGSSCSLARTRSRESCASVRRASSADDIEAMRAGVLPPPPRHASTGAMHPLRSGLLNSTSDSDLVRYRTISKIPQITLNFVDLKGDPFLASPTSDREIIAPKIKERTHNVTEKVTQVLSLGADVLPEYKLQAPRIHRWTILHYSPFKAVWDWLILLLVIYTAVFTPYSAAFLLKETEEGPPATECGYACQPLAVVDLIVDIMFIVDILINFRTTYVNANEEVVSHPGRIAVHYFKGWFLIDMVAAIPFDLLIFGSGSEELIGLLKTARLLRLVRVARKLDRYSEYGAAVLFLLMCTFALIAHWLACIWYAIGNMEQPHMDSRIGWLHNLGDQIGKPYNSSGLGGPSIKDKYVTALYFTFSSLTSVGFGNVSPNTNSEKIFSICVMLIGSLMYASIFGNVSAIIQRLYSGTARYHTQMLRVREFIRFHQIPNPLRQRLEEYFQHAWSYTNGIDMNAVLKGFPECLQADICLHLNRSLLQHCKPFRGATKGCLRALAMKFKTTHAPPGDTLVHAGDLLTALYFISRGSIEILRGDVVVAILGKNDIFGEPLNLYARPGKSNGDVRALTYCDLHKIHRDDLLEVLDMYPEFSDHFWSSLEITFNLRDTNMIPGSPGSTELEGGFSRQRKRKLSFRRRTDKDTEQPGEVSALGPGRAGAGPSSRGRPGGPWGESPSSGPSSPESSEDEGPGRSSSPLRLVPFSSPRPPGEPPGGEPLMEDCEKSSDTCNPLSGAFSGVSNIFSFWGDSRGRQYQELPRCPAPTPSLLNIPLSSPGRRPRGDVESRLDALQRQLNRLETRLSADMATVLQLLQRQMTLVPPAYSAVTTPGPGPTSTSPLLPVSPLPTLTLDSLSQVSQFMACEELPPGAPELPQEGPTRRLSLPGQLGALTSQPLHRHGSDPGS
The nature of data set [9]: Half life in rat plasma. Format: ADME, cell-free.
The next data set concerns Rattus norvegicus. In words: Analgesic activity against carrageenan-induced mechanical hyperalgesia in iv dosed rat. In kind it is functional.

pIC50: −log10 of the molar value.

With `CS(=O)(=O)Nc1ccc2[nH]c(CN3CCC(Cc4ccc(F)cc4)CC3)nc2c1`, the pIC50 in [1] was 7.24.

Turning to `O=C(Nc1ccc2[nH]c(=O)oc2c1)C(=O)N1CCC(Cc2ccc(F)cc2)CC1` [RADIPRODIL], the pIC50 in data set [2] was 8.22; in data set [1], 7.16. For the same molecule, the Stability result in the data set on Plasma [3] and in the data set with Liver was “Stable” each time.

In the case of `O=C1Cc2cc(NC(=O)C(=O)N3CCC(Cc4ccc(F)cc4)CC3)ccc2N1`, the inhibition in [4] worked out at 14.5%. In addition, the negative logarithm of the IC50 (pIC50) in [1] was 6.08.

Consider `Fc1ccc(CC2CCNCC2)cc1`, for which the Stability entry (with Plasma [5]; in data set [6]) was “Unstable” in each case.

With `O=C(Nc1ccc2[nH]c(O)nc2c1)C(=O)N1CCC(Cc2ccc(F)cc2)CC1`, the pIC50 in data set [2] is 8.30. Moreover, in the data set with Mus musculus, the median effective dose (ED50) is 0.5 mg/kg.

On to `O=C(Nc1ccc2nc(O)oc2c1)C(=O)N1CCC(Cc2ccc(F)cc2)CC1` [RADIPRODIL], for which, in the data set on Mus musculus, the 50% effective dose (ED50) is 7.7 mg/kg. In addition, in [4], the inhibition was 10.1%.

Take `Oc1ccc2[nH]c(CN3CCC(Cc4ccc(F)cc4)CC3)nc2c1`: the Stability result in the data set with Plasma [3] and with Liver was “Stable” in each case. Also, the pIC50 is 6.21 in [7] and 7.33 in [1]. For the same molecule, in data set [4], the inhibition came out at 10.5%. In data set [8], this molecule yielded an IP of 500 nM.

For the molecule `O=C(Nc1ccc2[nH]c(=O)[nH]c2c1)C(=O)N1CCC(Cc2ccccc2)CC1`, in data set [2], the pIC50 was 8.10.

On to `Oc1ccc2nc(CN3CCC(Cc4ccccc4)CC3)[nH]c2c1`, for which the half-life in [9] is more than 8 h. The pIC50 in data set [1] was 6.68. The ED50 in the data set on Rattus norvegicus is 3.3 mg/kg.
